Test results taken from ChEMBL document CHEMBL1158426, “Semisynthesis and pharmacological activities of Tetrac analogs: angiogenesis modulators” (Bioorg Med Chem Lett, 2009).

Key:
Gallus gallus = organism: Gallus gallus; experiment: Antiangiogenic activity in chicken embryo chorioallantoic membrane model assessed as inhibition of FGF-induced angiogenesis at 1 uM treated 1 hr after FGF challenge measured after 48 hrs relative to control; format: functional, tissue-based
How it was run: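 Live chick chorioallantoic membrane was exposed to FGF with or without test agent, with PBS as a control. New vessel formation was scored as branch points and reported as mean ± SEM, n = 8. Percent inhibition was calculated against the FGF control.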

Mus musculus = organism: Mus musculus; experiment: Antiangiogenic activity in […] mouse assessed as inhibition of FGF-induced angiogenesis at 10 ug/Matrigel plug measured after 15 days of Matrigel injection using […] reagent staining by ELISA; format: functional; settings: in the assay text read “after 14 days” for “after 15 days”
How it was run: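 Mice housed 4 per cage at 20–24 °C, 60–70% humidity, 12 h light/dark, food and water ad libitum, with 5 days' acclimation. Matrigel thawed overnight at 4 °C, kept on ice, injected subcutaneously with FGF. Dissected plugs were stripped of peritoneum, homogenized in ddH₂O for 5–10 min, and spun at 4000 rpm for 10 min. Supernatant was mixed with Drabkin's reagent for 15–30 min at room temperature for hemoglobin measurement.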

[1] = Dissociation constant, pKa of the compound; format: physicochemical

Row | pKa [1] | Structure (SMILES) | inhibition (Gallus gallus) | inhibition (INH) (Mus musculus)
1 | – | O=C(O)Cc1cc(I)c(Oc2cc(I)c(OCC3CO3)c(I)c2)c(I)c1 (configuration not stated) | 62% | 100%
2 | – | CC(C)[Si](OC(=O)Cc1cc(I)c(Oc2cc(I)c(OCC3CO3)c(I)c2)c(I)c1)(C(C)C)C(C)C (configuration not stated) | 96% | 100%
3 | 4.3 | O=C(O)Cc1cc(I)c(Oc2cc(I)c(O)c(I)c2)c(I)c1 [TETRAC] | 85% | 90%
4 | – | O=C(Cc1cc(I)c(Oc2cc(I)c(OCC3CO3)c(I)c2)c(I)c1)OCC1CO1 (configuration not stated) | 31% | 100%
5 | – | CC(C)[Si](OC(=O)Cc1cc(I)c(Oc2cc(I)c(O)c(I)c2)c(I)c1)(C(C)C)C(C)C | 75% | 104%
6 | – | O=C(Cc1cc(I)c(Oc2cc(I)c(O)c(I)c2)c(I)c1)N1CCCCC1 | 15% | 104%
7 | – | CC(C)(C)OC(=O)Cc1cc(I)c(Oc2cc(I)c(O)c(I)c2)c(I)c1 | 88% | 95%
8 | – | O=C(Cc1cc(I)c(Oc2cc(I)c(OCC3CO3)c(I)c2)c(I)c1)N1CCCCC1 (configuration not stated) | 44% | 80%
